Consider 49 compounds from ChEMBL document CHEMBL3272331, “Diacridines, bifunctional intercalators. Chemistry and antitumor activity” (J Med Chem, 1978).

Structures are written as SMILES.

Series [1] relates to P388. The series is described as follows: Antitumor activity against mouse P388 cells allografted in BDF/1 mouse assessed as increase in life span at optimal dose consecutively administered on day 1 to day 9 post challenge relative to control. The series is classed as functional. The gist of the method:
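P-388 tumour passaged as ascites in DBA/2 mice; 1×10^6 ascites cells given ip to BDF/1 mice on day 0. Drug given daily for 9 consecutive days from day 1 to groups of six mice at 20, 10, 5, 2.5, 1.25 and 0.625 mg/kg/day. Day of death recorded; % ILS calculated from treated vs control life spans; dose giving optimal % ILS reported.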

In a further series the test system is Mus musculus. Description: Toxicity in mouse P388 cells allografted BDF/1 mouse consecutively administered on day 1 to day 9 post challenge measured on day 5. The class given is organism-based.
The subject of series [2] is P388. Description: Growth inhibition of mouse P388 cells by in vitro assay. The series is classed as functional, cell-based. As to conditions: read-out: I50. In outline:
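P-388 murine leukemia cells kept in suspension culture were incubated with a range of diacridine concentrations. The concentration that reduced the rate of cell growth by 50% was taken as the I50.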

Take `COc1ccc2c(NCCCCCCNc3c4ccccc4nc4cc(OC)ccc34)c3ccccc3nc2c1`: in the series on P388 [1], the increase in life span (ILS) was 71%. In the series with Mus musculus, this compound returned an LD10 of 9.5 mg/kg/day. The IC50 with P388 [2] amounted to 240 nM.
On to `c1ccc2c(NCCCCCCCNc3c4ccccc4nc4ccccc34)c3ccccc3nc2c1`, for which the ILS in the series on P388 [1] turned out to be 67%. In the series with Mus musculus, this compound returned an LD10 of 12.5 mg/kg/day. Besides, the IC50 in the series on P388 [2] came to 320 nM.
In the case of `c1ccc2c(NCCCCCNc3c4ccccc4nc4ccccc34)c3ccccc3nc2c1`, the ILS in the series with P388 [1] turned out to be 36%. This compound gave an LD10 in the series on Mus musculus of 12.5 mg/kg/day.
For `c1ccc2c(NCCCCCCCCCCCCNc3c4ccccc4nc4ccccc34)c3ccccc3nc2c1`, in the series on P388 [1], the ILS is listed as 10%. Besides, the LD10 in the series with Mus musculus was 6.5 mg/kg/day. The IC50 with P388 [2] worked out at 320 nM.
Consider `CCc1cccc2c(NCCNc3c4ccccc4nc4c(CC)cccc34)c3ccccc3nc12`, for which the ILS in the series on P388 [1] is on record as 20%. The LD10 in the series with Mus musculus came out at 16 mg/kg/day.
With `CCc1cccc2c(NCCCCNc3c4ccccc4nc4c(CC)cccc34)c3ccccc3nc12`, the ILS in the series with P388 [1] came out at 10%. Also, the LD10 with Mus musculus was found to be 7.4 mg/kg/day.
Regarding `Cl.Nc1ccc2c(NCCCCCCNc3c4ccccc4nc4cc(N)ccc34)c3ccccc3nc2c1`, in the series with P388 [1], the ILS stood at 47%. Besides, in the series on Mus musculus, the LD10 is listed as over 20 mg/kg/day. In the series on P388 [2], the IC50 was determined as 210 nM.
The like results for `CCc1cccc2c(NCCCCCCNc3c4ccccc4nc4c(CC)cccc34)c3ccccc3nc12` were, in that order, 43%, 16 mg/kg/day and 230 nM.
For `O=[N+]([O-])c1ccc2c(NCCCCCCNc3c4ccccc4nc4cc([N+](=O)[O-])ccc34)c3ccccc3nc2c1`, the ILS with P388 [1] is reported as 37%. In the series on Mus musculus, this compound yielded an LD10 of over 20 mg/kg/day. Moreover, the IC50 with P388 [2] was determined as 480 nM.
The corresponding values for `COc1ccc2nc3ccccc3c(NCCCCCCNc3c4ccccc4nc4ccc(OC)cc34)c2c1` are 25%, 8.6 mg/kg/day and 320 nM.
The corresponding values for `CCCOc1ccc2c(NCCCCCCNc3c4ccccc4nc4cc(OCCC)ccc34)c3ccccc3nc2c1` are 37%, 6.8 mg/kg/day and 320 nM.
The corresponding values for `COc1cccc2c(NCCCCCCNc3c4ccccc4nc4c(OC)cccc34)c3ccccc3nc12` are 62%, 12.5 mg/kg/day and 190 nM.
For `CCCCOc1cccc2c(NCCCCCCNc3c4ccccc4nc4c(OCCCC)cccc34)c3ccccc3nc12`, the ILS with P388 [1] amounted to 7%. Also, the LD10 in the series with Mus musculus is recorded as 6.5 mg/kg/day. In addition, the IC50 in the series on P388 [2] was 360 nM.
The like results for `CCc1cccc2c(NCCCCCCCCNc3c4ccccc4nc4c(CC)cccc34)c3ccccc3nc12` were, in that order, 42%, 12 mg/kg/day and 230 nM.
The like results for `COc1ccc2nc3ccccc3c(NCCCCCCCCNc3c4ccccc4nc4ccc(OC)cc34)c2c1` were, in that order, 30%, 6 mg/kg/day and 190 nM.
On to `COc1ccc2c(NCCCCCCCCNc3c4ccccc4nc4cc(OC)ccc34)c3ccccc3nc2c1`, for which the ILS in the series on P388 [1] stood at 84%. The LD10 in the series with Mus musculus turned out to be 10.5 mg/kg/day.
As for `COc1cccc2c(NCCCCCCCCNc3c4ccccc4nc4c(OC)cccc34)c3ccccc3nc12`, in the series with P388 [1], the ILS stood at 89%. For the same compound, in the series on Mus musculus, the LD10 is on record as 13.5 mg/kg/day. In addition, the IC50 in the series with P388 [2] is 290 nM.
The like results for `COc1ccc2c(NCCCCCCCCNc3c4ccc(OC)cc4nc4c(OC)cccc34)c3cccc(OC)c3nc2c1` were, in that order, 66%, 13 mg/kg/day and 420 nM.
In the case of `COc1ccc2c(NCCCCCCCCNc3c4ccc(OC)cc4nc4ccc(Cl)cc34)c3cc(Cl)ccc3nc2c1`, the ILS with P388 [1] turned out to be 18%. This compound had an LD10 in the series with Mus musculus of 7 mg/kg/day. The IC50 in the series on P388 [2] amounted to 160 nM.
On to `COc1ccc2c(NCCCCCCCCNc3c4ccc(Cl)cc4nc4cc(OC)ccc34)c3ccc(Cl)cc3nc2c1.Cl`, for which, in the series on P388 [1], the ILS is recorded as 17%. The same compound had an LD10 in the series on Mus musculus of over 20 mg/kg/day.
The corresponding values for `CCOc1cccc2c(NCCCCCCCCNc3c4ccccc4nc4c(OCC)cccc34)c3ccccc3nc12` are 76% and 13.5 mg/kg/day.
Regarding `CCCOc1ccc2c(NCCCCCCCCNc3c4ccccc4nc4cc(OCCC)ccc34)c3ccccc3nc2c1`, in the series with P388 [1], the ILS amounted to 63%. Moreover, in the series with Mus musculus, the LD10 was 5.5 mg/kg/day. Further, the IC50 in the series on P388 [2] was found to be 210 nM.
In the case of `Cl.Nc1ccc2c(NCCCCCCCCNc3c4ccccc4nc4cc(N)ccc34)c3ccccc3nc2c1`, the ILS in the series on P388 [1] worked out at 58%. In the series on Mus musculus, this compound had an LD10 of over 20 mg/kg/day.
Take `O=[N+]([O-])c1ccc2c(NCCCCCCCCNc3c4ccccc4nc4cc([N+](=O)[O-])ccc34)c3ccccc3nc2c1`: in the series on P388 [1], the ILS is recorded as 45%. The same compound had an LD10 in the series on Mus musculus of over 20 mg/kg/day. Moreover, the IC50 in the series on P388 [2] amounted to 330 nM.
With `COc1ccc2c(NCCCCCCCCNc3c4ccc(OC)cc4nc4cc([N+](=O)[O-])ccc34)c3ccc([N+](=O)[O-])cc3nc2c1`, the ILS in the series on P388 [1] was found to be 21%. The compound further showed an LD10 in the series on Mus musculus of over 20 mg/kg/day.
For the compound `Clc1ccc2c(NCCCCCCCCNc3c4ccccc4nc4cc(Cl)ccc34)c3ccccc3nc2c1`, the ILS in the series with P388 [1] is on record as 29%. Also, the LD10 in the series with Mus musculus is given as over 20 mg/kg/day. Further, the IC50 in the series with P388 [2] turned out to be 230 nM.
With `Brc1ccc2c(NCCCCCCCCNc3c4ccccc4nc4cc(Br)ccc34)c3ccccc3nc2c1`, in the series on P388 [1], the ILS was found to be 9%. The compound also returned an LD10 in the series with Mus musculus of over 20 mg/kg/day. Moreover, in the series on P388 [2], the IC50 amounted to 210 nM.
For the compound `CSc1ccc2c(NCCCCCCCCNc3c4ccccc4nc4cc(SC)ccc34)c3ccccc3nc2c1.Cl`, in the series with P388 [1], the ILS was 27%. The LD10 with Mus musculus came to 8 mg/kg/day. In addition, the IC50 with P388 [2] was 370 nM.
The like results for `CSc1cccc2c(NCCCCCCCCNc3c4ccccc4nc4c(SC)cccc34)c3ccccc3nc12` were, in that order, 13%, over 20 mg/kg/day and 860 nM.
As for `CCCCOc1cccc2c(NCCCCCCCCNc3c4ccccc4nc4c(OCCCC)cccc34)c3ccccc3nc12`, the ILS with P388 [1] came to 7%. In addition, in the series on Mus musculus, the LD10 was found to be 7.6 mg/kg/day. Moreover, the IC50 in the series on P388 [2] worked out at 190 nM.
The like results for `CCc1cccc2c(NCCCCCCCCCCNc3c4ccccc4nc4c(CC)cccc34)c3ccccc3nc12` were, in that order, 33%, 13 mg/kg/day and 150 nM.
Consider `c1ccc2c(NCCCCCCCCCCNc3c4ccccc4nc4ncccc34)c3cccnc3nc2c1`, for which the ILS in the series with P388 [1] is on record as 22%.
As for `c1ccc2c(NCCCCCCCCCCCCNc3c4ccccc4nc4ncccc34)c3cccnc3nc2c1`, in the series with P388 [1], the ILS is listed as 10%.
Turning to `COc1ccc2c(NCCNc3c4ccccc4nc4cc(OC)ccc34)c3ccccc3nc2c1.Cl`, the ILS with P388 [1] is reported as 0%. The same compound came in with an LD10 with Mus musculus of 7.2 mg/kg/day.
Regarding `CCCCOc1cccc2c(NCCNc3c4ccccc4nc4c(OCCCC)cccc34)c3ccccc3nc12`, in the series on P388 [1], the ILS turned out to be 9%. This compound also gave an LD10 with Mus musculus of 12.5 mg/kg/day.
The like results for `COc1ccc2c(NCCCCNc3c4ccccc4nc4cc(OC)ccc34)c3ccccc3nc2c1.Cl` were, in that order, 10% and over 20 mg/kg/day.
The like results for `CCCOc1cccc2c(NCCCCNc3c4ccccc4nc4c(OCCC)cccc34)c3ccccc3nc12.Cl` were, in that order, 9% and 9.8 mg/kg/day.
The like results for `Cl.Nc1ccc2nc3ccccc3c(NCCCCCCCCNc3c4ccccc4nc4ccc(N)cc34)c2c1` were, in that order, 60% and over 20 mg/kg/day.
Take `Cc1ccc2c(NCCCCCCCCNc3c4ccccc4nc4cc(C)ccc34)c3ccccc3nc2c1.Cl`: in the series with P388 [1], the increase in lifespan (ILS) was determined as 59%. In the series on Mus musculus, this compound had an LD10 of 7.3 mg/kg/day.
The like results for `Cc1ccc2c(NCCCCCCCCNc3c4ccccc4nc4c(C)c(C)ccc34)c3ccccc3nc2c1C.Cl` were, in that order, 60% and 8 mg/kg/day.
Turning to `COc1ccc(C)c2c(NCCCCCCCCNc3c4ccccc4nc4c(OC)ccc(C)c34)c3ccccc3nc12.Cl`, the ILS in the series on P388 [1] turned out to be 20%. In the series on Mus musculus, this compound yielded an LD10 of 12.5 mg/kg/day.
For the compound `COc1cccc2c(NCCCCCCCCNc3c4ccc([N+](=O)[O-])cc4nc4c(OC)cccc34)c3ccc([N+](=O)[O-])cc3nc12.Cl`, the ILS with P388 [1] is 86%. In the series on Mus musculus, the LD10 is recorded as over 20 mg/kg/day.
The like results for `COc1ccc2c(NCCCCCCCCCCNc3c4ccccc4nc4cc(OC)ccc34)c3ccccc3nc2c1.Cl` were, in that order, 55% and 8 mg/kg/day.
The corresponding values for `COc1ccc2nc3cc(Cl)ccc3c(NCCCCCCCCNc3c4ccc(Cl)cc4nc4ccc(OC)cc34)c2c1` are 9% and over 20 mg/kg/day.
Turning to `c1ccc2c(NCCCCCCNc3c4ccccc4nc4ccccc34)c3ccccc3nc2c1`, the ILS in the series on P388 [1] is reported as 54%. Also, in the series on Mus musculus, the LD10 worked out at 9 mg/kg/day. In the series on P388 [2], the IC50 was 380 nM.
The like results for `c1ccc2c(NCCCCNc3c4ccccc4nc4ccccc34)c3ccccc3nc2c1` were, in that order, 13%, 11 mg/kg/day and 2710 nM.
The corresponding values for `c1ccc2c(NCCCCCCCCCCNc3c4ccccc4nc4ccccc34)c3ccccc3nc2c1` are 33%, 7 mg/kg/day and 380 nM.
The corresponding values for `c1ccc2c(NCCCCCCCCNc3c4ccccc4nc4ccccc34)c3ccccc3nc2c1` are 60%, 13.5 mg/kg/day and 320 nM.
Consider `c1ccc2c(NCCNc3c4ccccc4nc4ccccc34)c3ccccc3nc2c1`, for which the ILS with P388 [1] stood at 7%. Besides, in the series on Mus musculus, the LD10 worked out at 4.3 mg/kg/day. In the series on P388 [2], the IC50 came out at 1420 nM.

A word on the ILS: it is how much longer treated animals lived than controls.
